Experimental data reported in ChEMBL document CHEMBL3044709, “Antimicrobial furostanol saponins from the seeds of Capsicum annuum L. var. acuminatum” (2002).
Converted amounts (≈) assume the structure as drawn.

What was measured:
Format in all cases: functional
[1] = tested on: Lacticaseibacillus casei; test: Antimicrobial activity against Lactobacillus casei DSM 20011 after 48 hr by agar dilution method; conditions: DSM 20011, 48 h
In short: (§1)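 Agar dilution on standard plate count agar: 0.5 mL of a 2-fold serial dilution of sample mixed into 9.5 mL medium, poured into Petri dishes, organism streaked on the surface. Incubated at 28 °C (36 and 48 h). MIC is the lowest tested concentration with no visible growth.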

[2] = tested on: Saccharomycodes ludwigii; test: Antimicrobial activity against Saccharomycodes ludwigii Diproval 120 after 48 hr by agar dilution method; conditions: Diproval 120, 48 h
In short: (§2)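 Yeast peptone dextrose agar plates, each holding a 2-fold serial dilution of sample (0.5 mL into 9.5 mL medium). Yeast streaked onto the plates and incubated at 28 °C, read at 36 and 48 h. MIC is the lowest concentration tested showing no growth.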

[3] = tested on: Saccharomyces cerevisiae; test: Antimicrobial activity against Saccharomyces cerevisiae Diproval 404 after 48 hr by agar dilution method; conditions: Diproval 404, 48 h; in short: as §2
[4] = tested on: Saccharomyces cerevisiae; test: Antimicrobial activity against Saccharomyces cerevisiae Diproval 7070 after 48 hr by agar dilution method; conditions: Diproval 7070, 48 h; in short: as §2
[5] = tested on: Limosilactobacillus fermentum; test: Antimicrobial activity against Lactobacillus fermentum DSM 20052 after 48 hr by agar dilution method; conditions: DSM 20052, 48 h; in short: as §1
[6] = tested on: Aspergillus flavus; test: Antimicrobial activity against Aspergillus flavus ATCC 11655 after 48 hr by agar dilution method; conditions: ATCC 11655, 48 h
In short: (§3)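 Fungi tested by agar dilution in malt agar. Serial 2-fold sample dilutions (0.5 mL) were mixed with 9.5 mL medium and plated, then streaked with the organism. Incubation at 28 °C for 36 and 48 h. MIC is the lowest tested concentration without growth.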

[7] = tested on: Saccharomyces cerevisiae; test: Antimicrobial activity against Saccharomyces cerevisiae Diproval 9109 after 48 hr by agar dilution method; conditions: Diproval 9109, 48 h; in short: as §2
[8] = tested on: Saccharomyces cerevisiae; test: Antimicrobial activity against Saccharomyces cerevisiae Diproval 8167 after 48 hr by agar dilution method; conditions: Diproval 8167, 48 h; in short: as §2
[9] = tested on: Setophoma terrestris; test: Antimicrobial activity against Setophoma terrestris ATCC 11321 after 48 hr by agar dilution method; conditions: ATCC 11321, 48 h; in short: as §3
[10] = tested on: Hanseniaspora osmophila; test: Antimicrobial activity against Hanseniaspora osmophila CBS 313 after 48 hr by agar dilution method; conditions: CBS 313, 48 h; in short: as §2
[11] = tested on: Escherichia coli; test: Antimicrobial activity against Escherichia coli ATCC 35346 after 48 hr by agar dilution method; conditions: ATCC 35346, 48 h; in short: as §1
[12] = tested on: Bacillus cereus; test: Antimicrobial activity against Bacillus cereus DSM 345 after 48 hr by agar dilution method; conditions: DSM 345, 48 h; in short: as §1
[13] = tested on: Candida albicans; test: Antimicrobial activity against Candida albicans CBS 562 after 48 hr by agar dilution method; conditions: CBS 562, 48 h; in short: as §2
[14] = tested on: Enterococcus faecalis; test: Antimicrobial activity against Enterococcus faecalis DSM 2570 after 48 hr by agar dilution method; conditions: DSM 2570, 48 h; in short: as §1
[15] = tested on: Lacticaseibacillus rhamnosus; test: Antimicrobial activity against Lactobacillus rhamnosus DSM 20021 after 48 hr by agar dilution method; conditions: DSM 20021, 48 h; in short: as §1
[16] = tested on: Micrococcus luteus; test: Antimicrobial activity against Micrococcus luteus DSM 348 after 48 hr by agar dilution method; conditions: DSM 348, 48 h; in short: as §1
[17] = tested on: Staphylococcus aureus; test: Antimicrobial activity against Staphylococcus aureus subsp. aureus DSM 346 after 48 hr by agar dilution method; conditions: DSM 346, 48 h; in short: as §1
[18] = tested on: Bacillus subtilis; test: Antimicrobial activity against Bacillus subtilis DSM 345 after 48 hr by agar dilution method; conditions: DSM 345, 48 h; in short: as §1
[19] = tested on: Rhizopus arrhizus; test: Antimicrobial activity against Rhizopus oryzae ATCC 56536 after 48 hr by agar dilution method; conditions: ATCC 56536, 48 h; in short: as §3
[20] = tested on: Aspergillus fumigatus; test: Antimicrobial activity against Aspergillus fumigatus ATCC 1028 after 48 hr by agar dilution method; conditions: ATCC 1028, 48 h; in short: as §3
[21] = tested on: Hanseniaspora guilliermondii; test: Antimicrobial activity against Hanseniaspora guilliermondii CBS 465 after 48 hr by agar dilution method; conditions: CBS 465, 48 h; in short: as §2
[22] = tested on: Aspergillus niger; test: Antimicrobial activity against Aspergillus niger ATCC 1040 after 48 hr by agar dilution method; conditions: ATCC 1040, 48 h; in short: as §3
[23] = tested on: Pseudomonas aeruginosa; test: Antimicrobial activity against Pseudomonas aeruginosa DSM 1117 after 48 hr by agar dilution method; conditions: DSM 1117, 48 h; in short: as §1
[24] = tested on: Hanseniaspora uvarum; test: Antimicrobial activity against Hanseniaspora uvarum AP23 after 48 hr by agar dilution method; conditions: Distaam AP23, 48 h; in short: as §2
[25] = tested on: Escherichia coli; test: Antimicrobial activity against Escherichia coli DSM 682 after 48 hr by agar dilution method; conditions: DSM 682, 48 h; in short: as §1
[26] = tested on: Staphylococcus epidermidis; test: Antimicrobial activity against Staphylococcus epidermidis DSM 1798 after 48 hr by agar dilution method; conditions: DSM 1798, 48 h; in short: as §1
[27] = tested on: Saccharomyces cerevisiae; test: Antimicrobial activity against Saccharomyces cerevisiae Diproval 6073 after 48 hr by agar dilution method; conditions: Diproval 6073, 48 h; in short: as §2
[28] = tested on: Hanseniaspora vineae; test: Antimicrobial activity against Hanseniaspora vineae CBS 2171 after 48 hr by agar dilution method; conditions: CBS 2171, 48 h; in short: as §2
[29] = tested on: Bacillus licheniformis; test: Antimicrobial activity against Bacillus licheniformis DSM 13=ATCC 14580 after 48 hr by agar dilution method; conditions: DSM 13 = ATCC 14580, 48 h; in short: as §1
[30] = tested on: Lactiplantibacillus plantarum; test: Antimicrobial activity against Lactobacillus plantarum DSM 20174 after 48 hr by agar dilution method; conditions: DSM 20174, 48 h; in short: as §1
[31] = tested on: Stutzerimonas stutzeri; test: Antimicrobial activity against Pseudomonas stutzeri ATCC 962 after 48 hr by agar dilution method; conditions: ATCC 962, 48 h; in short: as §1
[32] = tested on: Penicillium expansum; test: Antimicrobial activity against Penicillium expansum ATCC 7861 after 48 hr by agar dilution method; conditions: ATCC 7861, 48 h; in short: as §3
[33] = tested on: Trichoderma viride; test: Antimicrobial activity against Hypocrea rufa ATCC 28020 after 48 hr by agar dilution method; conditions: ATCC 28020, 48 h; in short: as §3
[34] = tested on: Schizosaccharomyces pombe; test: Antimicrobial activity against Schizosaccharomyces pombe Diproval 106 after 48 hr by agar dilution method; conditions: Diproval 106, 48 h; in short: as §2
[35] = tested on: Saccharomyces cerevisiae; test: Antimicrobial activity against Saccharomyces cerevisiae Diproval 2439 after 48 hr by agar dilution method; conditions: Diproval 2439, 48 h; in short: as §2
[36] = tested on: Hanseniaspora uvarum; test: Antimicrobial activity against Hanseniaspora uvarum CBS 314 after 48 hr by agar dilution method; conditions: CBS 314, 48 h; in short: as §2

Compound: COC1(CC[C@@H](C)CO[C@@H]2O[C@H](CO)[C@@H](O)[C@H](O)[C@H]2O)O[C@H]2C[C@H]3[C@@H]4CC[C@H]5C[C@@H](O[C@@H]6O[C@H](CO)[C@H](O[C@@H]7O[C@H](CO)[C@@H](O)[C@H](O[C@@H]8O[C@H](CO)[C@@H](O)[C@H](O)[C@H]8O)[C@H]7O[C@@H]7O[C@H](CO)[C@@H](O)[C@H](O[C@@H]8O[C@H](CO)[C@@H](O)[C@H](O)[C@H]8O)[C@H]7O)[C@H](O)[C@H]6O)CC[C@]5(C)[C@H]4CC[C@]3(C)[C@H]2[C@@H]1C (stereo partly specified) [22-O-METHYLCAPSICOSIDE G]
- MIC [1]: 1000 µg/mL (≈ 703 µM)
- MIC [2]: 12.5 µg/mL (≈ 8.79 µM)
- MIC [3]: 25 µg/mL (≈ 17.6 µM)
- MIC [4]: 25 µg/mL (≈ 17.6 µM)
- MIC [5]: 1000 µg/mL (≈ 703 µM)
- MIC [6]: > 1000 µg/mL
- MIC [7]: 25 µg/mL (≈ 17.6 µM)
- MIC [8]: 25 µg/mL (≈ 17.6 µM)
- MIC [9]: 250 µg/mL (≈ 176 µM)
- MIC [10]: 25 µg/mL (≈ 17.6 µM)
- MIC [11]: 1000 µg/mL (≈ 703 µM)
- MIC [12]: 1000 µg/mL (≈ 703 µM)
- MIC [13]: 25 µg/mL (≈ 17.6 µM)
- MIC [14]: > 1000 µg/mL
- MIC [15]: 1000 µg/mL (≈ 703 µM)
- MIC [16]: > 1000 µg/mL
- MIC [17]: > 1000 µg/mL
- MIC [18]: > 1000 µg/mL
- MIC [19]: 125 µg/mL (≈ 87.9 µM)
- MIC [20]: > 1000 µg/mL
- MIC [21]: 12.5 µg/mL (≈ 8.79 µM)
- MIC [22]: > 1000 µg/mL
- MIC [23]: > 1000 µg/mL
- MIC [24]: 12.5 µg/mL (≈ 8.79 µM)
- MIC [25]: 1000 µg/mL (≈ 703 µM)
- MIC [26]: > 1000 µg/mL
- MIC [27]: 25 µg/mL (≈ 17.6 µM)
- MIC [28]: 12.5 µg/mL (≈ 8.79 µM)
- MIC [29]: > 1000 µg/mL
- MIC [30]: 1000 µg/mL (≈ 703 µM)
- MIC [31]: > 1000 µg/mL
- MIC [32]: 500 µg/mL (≈ 352 µM)
- MIC [33]: 250 µg/mL (≈ 176 µM)
- MIC [34]: 25 µg/mL (≈ 17.6 µM)
- MIC [35]: 25 µg/mL (≈ 17.6 µM)
- MIC [36]: 12.5 µg/mL (≈ 8.79 µM)
